How the values were obtained:
Format in all cases: functional, cell-based
A549 [1] = experiment: Compound was tested for its cytotoxicity by inhibiting the growth of A-549 cell line after 72 h; conditions: Homo sapiens, A549, 72 h
MCF7 = experiment: Compound was tested for its cytotoxicity by inhibiting the growth of MCF-7 cell line after 72 h; conditions: Homo sapiens, MCF7, 72 h
A-431 = experiment: Cytotoxic effect on A431 cell proliferation after 72 hr; conditions: Homo sapiens, A-431, 72 h
In short: (§1)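 Human cancer cell lines were exposed to the compound continuously for 72 h, and growth inhibition was measured. IC50 was taken as the concentration that inhibits 50% of cell-line growth.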

A549 [2] = experiment: Concentration of compound that Compound was tested for its cytotoxicity by inhibiting the growth of A-549 cell line after 72 h; conditions: Homo sapiens, A549, 72 h; in short: as §1
A549 [3] = experiment: Concentration of compound that inhibits 50% of growth of Compound was tested for its cytotoxicity by inhibiting the growth of; conditions: Homo sapiens

For `COc1cccc(C(=O)O[C@H]2[C@@H]3[C@]4(OC(C)=O)CO[C@@H]4C[C@H](O)[C@@]3(C)C(=O)[C@H](OC(=O)CCSSC)C3=C(C)[C@@H](OC(=O)[C@H](O)[C@H](C=C(C)C)NC(=O)OC(C)(C)C)C[C@]2(O)C3(C)C)c1`, the IC50 (A549 [1]) was 0.1 nM and the IC50 (MCF7) was 0.038 nM.
In the case of `CSSCCC(=O)O[C@H]1C[C@H]2OC[C@@]2(OC(C)=O)[C@H]2[C@H](OC(=O)c3ccccc3)[C@]3(O)C[C@H](OC(=O)[C@H](O)[C@H](C=C(C)C)NC(=O)OC(C)(C)C)C(C)=C([C@@H](O)C(=O)[C@]12C)C3(C)C`, the IC50 (A-431) is reported as 0.3 nM and the IC50 (A549 [1]) is reported as 0.2 nM.
Molecule `CSSCCC(=O)O[C@H]1C(=O)[C@@]2(C)[C@H]([C@H](OC(=O)c3cc(F)cc(F)c3)[C@]3(O)C[C@H](OC(=O)[C@H](O)[C@H](C=C(C)C)NC(=O)OC(C)(C)C)C(C)=C1C3(C)C)[C@]1(OC(C)=O)CO[C@@H]1C[C@@H]2O` has an IC50 (A549 [1]) of 0.36 nM and an IC50 (MCF7) of 0.15 nM.
For `CSSCCC(=O)O[C@H]1C(=O)[C@@]2(C)[C@H]([C@H](OC(=O)c3cccc(N(C)C)c3)[C@]3(O)C[C@H](OC(=O)[C@H](O)[C@H](C=C(C)C)NC(=O)OC(C)(C)C)C(C)=C1C3(C)C)[C@]1(OC(C)=O)CO[C@@H]1C[C@@H]2O`, the IC50 (A549 [1]) was > 3 nM and the IC50 (MCF7) was 3 nM.
For `COc1ccc(OC)c(C(=O)O[C@H]2[C@@H]3[C@]4(OC(C)=O)CO[C@@H]4C[C@H](O)[C@@]3(C)C(=O)[C@H](OC(=O)CCSSC)C3=C(C)[C@@H](OC(=O)[C@H](O)[C@H](C=C(C)C)NC(=O)OC(C)(C)C)C[C@]2(O)C3(C)C)c1`, the IC50 (A549 [1]) was 0.08 nM and the IC50 (MCF7) was 0.04 nM.
For `CC(=O)O[C@H]1C(=O)[C@@]2(C)[C@H]([C@H](OC(=O)c3cccc(N(C)C)c3)[C@]3(O)C[C@H](OC(=O)[C@H](O)[C@H](C=C(C)C)NC(=O)OC(C)(C)C)C(C)=C1C3(C)C)[C@]1(OC(C)=O)CO[C@@H]1C[C@@H]2O`, the IC50 (A549 [1]) was 1 nM and the IC50 (MCF7) was 1 nM.
With `CCC(=O)O[C@H]1C(=O)[C@@]2(C)[C@H]([C@H](OC(=O)c3ccccc3)[C@]3(O)C[C@H](OC(=O)[C@H](O)[C@H](CC(C)C)NC(=O)CCSSC)C(C)=C1C3(C)C)[C@]1(OC(C)=O)CO[C@@H]1C[C@@H]2O` the IC50 (A-431) was > 3 nM and the IC50 (A549 [1]) was > 3 nM.
`COc1ccc(OC)c(C(=O)O[C@H]2[C@@H]3[C@]4(OC(C)=O)CO[C@@H]4C[C@H](O)[C@@]3(C)C(=O)[C@H](OC(C)=O)C3=C(C)[C@@H](OC(=O)[C@H](O)[C@H](C=C(C)C)NC(=O)OC(C)(C)C)C[C@]2(O)C3(C)C)c1` showed an IC50 (A549 [1]) of 0.03 nM and an IC50 (MCF7) of 0.03 nM.
In the case of `CSSCCC(=O)O[C@@H](C(=O)O[C@H]1C[C@@]2(O)[C@@H](OC(=O)c3ccccc3)[C@@H]3[C@]4(OC(C)=O)CO[C@@H]4C[C@H](O)[C@@]3(C)C(=O)[C@H](OC(C)=O)C(=C1C)C2(C)C)[C@H](C=C(C)C)NC(=O)OC(C)(C)C`, the IC50 (A-431) is reported as > 3 nM and the IC50 (A549 [1]) is reported as 0.9 nM.
With `CSSc1cccc(C(=O)O[C@H]2[C@@H]3[C@]4(OC(C)=O)CO[C@@H]4C[C@H](O)[C@@]3(C)C(=O)[C@H](OC(C)=O)C3=C(C)[C@@H](OC(=O)[C@H](O)[C@H](C=C(C)C)NC(=O)OC(C)(C)C)C[C@]2(O)C3(C)C)c1` the IC50 (A-431) was > 3 nM and the IC50 (A549 [1]) was > 3 nM.
In the case of `CSSCCC(=O)O[C@H]1C(=O)[C@@]2(C)[C@H]([C@H](OC(=O)c3cccc(Cl)c3)[C@]3(O)C[C@H](OC(=O)[C@H](O)[C@H](C=C(C)C)NC(=O)OC(C)(C)C)C(C)=C1C3(C)C)[C@]1(OC(C)=O)CO[C@@H]1C[C@@H]2O`, the IC50 (MCF7) is reported as 0.08 nM and the IC50 (A549 [2]) is reported as 0.29 nM.
In the case of `CSSCCC(=O)N[C@@H](CC(C)C)[C@@H](O)C(=O)O[C@H]1C[C@@]2(O)[C@@H](OC(=O)c3ccccc3)[C@@H]3[C@]4(OC(C)=O)CO[C@@H]4C[C@H](O)[C@@]3(C)C(=O)[C@H](OC(=O)N3CCOCC3)C(=C1C)C2(C)C`, the IC50 (A-431) is reported as 2.8 nM and the IC50 (A549 [1]) is reported as > 3 nM.
Work on `CC(=O)O[C@H]1C(=O)[C@@]2(C)[C@H]([C@H](OC(=O)c3cccc(Cl)c3)[C@]3(O)C[C@H](OC(=O)[C@H](O)[C@H](C=C(C)C)NC(=O)OC(C)(C)C)C(C)=C1C3(C)C)[C@]1(OC(C)=O)CO[C@@H]1C[C@@H]2O` yielded an IC50 (A549 [1]) of 0.03 nM and an IC50 (MCF7) of 0.02 nM.
In the case of `COc1cccc(C(=O)O[C@H]2[C@@H]3[C@]4(OC(C)=O)CO[C@@H]4C[C@H](O)[C@@]3(C)C(=O)[C@H](OC(C)=O)C3=C(C)[C@@H](OC(=O)[C@H](O)[C@H](C=C(C)C)NC(=O)OC(C)(C)C)C[C@]2(O)C3(C)C)c1`, the IC50 (A549 [1]) is reported as 0.04 nM and the IC50 (MCF7) is reported as 0.02 nM.
Work on `CC(=O)O[C@H]1C(=O)[C@@]2(C)[C@H]([C@H](OC(=O)c3cc(F)cc(F)c3)[C@]3(O)C[C@H](OC(=O)[C@H](O)[C@H](C=C(C)C)NC(=O)OC(C)(C)C)C(C)=C1C3(C)C)[C@]1(OC(C)=O)CO[C@@H]1C[C@@H]2O` yielded an IC50 (MCF7) of 0.04 nM and an IC50 (A549 [3]) of 0.1 nM.
